NPY-Y1 antag: antagonists of human neuropeptide Y receptor Y1. P25929. 200,000 compounds, 1% hits. inhibition, % at 3.6 µM. HEK293-CNG Y1 cells, membrane potential fluorescence; NPY at EC95, then isoproterenol;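 active means inhibition above the campaign mean inhibition of all tested compounds plus 3 SD, cut at about 20% in these data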
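Material: Y1- and CNG-channel-expressing HEK293 cells / Probe or stimulus: NPY 25 nM then isoproterenol 1 µM plus Ro 20-1724 25 µM / Doses: 3.6 µM single dose, DMSO 0.4% / Schedule: compound incubation 1 h at room temperature, readout 45 min post-stimulation / Signal: membrane potential fluorescence / Benchmarks: isoproterenol-only wells as full block versus NPY-plus-isoproterenol wells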
MT stabilizer: microtubule stabilizers in HeLa cells | HeLa tubulin immunostaining HCS, 24 h; share of cells brighter than vehicle mean+2SD | % tubulin-high responders, % at 10 µM | 200,000 compounds, 0.83% hits | AID 2205;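 active means plate Z-score above 3 for both tubulin-high and condensed-nucleus cell shares, with cell loss under 80%, at 10 µM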;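 further: anti alpha tubulin signal scored within the nucleus-defined area of each cell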
NPY-Y2 antag: NPY-Y2 (human) receptor antagonism; P49146; NPY-Y2 expressing cells, antagonist mode; inhibition, % at 2.7 µM; 140,000 compounds, 0.99% hits; AID 793; in the data active means inhibition above about 17%
Target sequence (P49146 whole entry, looked up): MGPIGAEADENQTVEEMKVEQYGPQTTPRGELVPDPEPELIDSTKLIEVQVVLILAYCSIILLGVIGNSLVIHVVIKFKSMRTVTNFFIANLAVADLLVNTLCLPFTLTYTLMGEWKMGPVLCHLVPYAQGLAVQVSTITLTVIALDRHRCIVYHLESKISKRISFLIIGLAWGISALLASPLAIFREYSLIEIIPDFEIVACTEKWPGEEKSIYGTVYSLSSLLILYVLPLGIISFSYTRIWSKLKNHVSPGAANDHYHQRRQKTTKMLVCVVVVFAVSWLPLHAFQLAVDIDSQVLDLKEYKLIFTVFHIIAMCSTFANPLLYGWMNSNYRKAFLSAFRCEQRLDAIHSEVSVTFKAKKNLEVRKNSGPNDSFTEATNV
NPY-Y2 PAM-ag: human NPY-Y2 potentiation or agonism, primary screen. cells expressing NPY-Y2, potentiator/agonist read-out. activation, % at 3.6 µM. 220,000 compounds, 0.45% hits. AID 1359; in the data active means activation above about 27%;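 further: cells stimulated with NPY near EC25 plus isoproterenol at EC100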
NPY1 pot ag: potentiators or agonists of human neuropeptide Y receptor Y1 | P25929 | NPY-Y1 expressing cells, potentiator/agonist activation | activation, % at 3.6 µM | 220,000 compounds, 0.37% hits | AID 1304; in the data active means activation above about 33%, passing the limit was not always enough;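 further: cells stimulated with NPY at EC10 then isoproterenol at EC100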
bCat nuc transl: beta-catenin nuclear translocation modulation | HeLa beta-catenin nuclear translocation, immunofluorescence imaging | nuclear translocation activity, % at 5 µM | AID 1665 | 190,000 compounds, 0.3% hits;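 active means nuclear translocation activity above 50% at 5 µM, with a well cell count of 50 or more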;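 further: per-cell ratio of nuclear to cytoplasmic median beta-catenin stain intensity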
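System: HeLa cells, endogenous beta-catenin; compound dosing: 5 µM primary single dose, 0.1% DMSO, 0.02–20 µM confirmation series; incubation: 24 h compound exposure at 37°C, 5% CO2; signal: beta-catenin immunofluorescence imaging with DAPI; evaluation: % activation, nuclear-to-cytoplasmic median beta-catenin signal ratio per cell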
NPY-Y2 pot conf: confirmation of human NPY-Y2 receptor potentiators or agonists. 450 compounds, 20% hits. activation, % at 3.6 µM. shares compounds with NPY-Y2 PAM-ag. cell-based NPY-Y2 potentiator/agonist assay; in the data active means activation above about 33%
NPY-Y1 potentiator: counter-screen for NPY-Y2 potentiators or agonists: NPY-Y1 potentiators or agonists | AID 1651 | Y1 HEK293-CNG cells, membrane potential fluorescence | 450 compounds, 20% hits | shares compounds with NPY-Y2 PAM-ag | activation, % at 3.6 µM; in the data active means activation above about 45%;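 further: cells stimulated with submaximal NPY then isoproterenol with phosphodiesterase inhibitor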
NPY-Y1 agonist 2: human NPY-Y1 agonism as NPY-Y2 potentiator counter-screen | activation, % at 3.6 µM | HEK293 Y1-CNGC, membrane potential fluorescence | AID 1702 | shares compounds with NPY-Y2 PAM-ag | 450 compounds, 37% hits;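 active means activation above the mean of DMSO-only control wells plus 3 SD, cut at about 18% in these data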;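 further: cells stimulated with 1 µM isoproterenol plus the PDE inhibitor Ro 20-1724; Y1 agonists lower the membrane potential dye signal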
CNGC inh: blocks CNG channel activity, counter-screen for NPY-Y2 potentiators; shares compounds with NPY-Y2 PAM-ag; HEK293-CNG parental, isoproterenol cAMP, membrane potential fluorescence; inhibition, % at 3.6 µM; 450 compounds, 32% hits;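 active means inhibition above the control-well mean plus 3 SD of those wells, cut at about 22% in these data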
Y2 agonist ctr: NPY-Y2 agonism, counter-screen for Y2 potentiators | shares compounds with NPY-Y2 PAM-ag | HEK293 Y2/CNGC cells, membrane potential fluorescence, agonist mode | activation, % at 3.6 µM | 450 compounds, 56% hits | AID 1710;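 active means activation above the mean of solvent-only control wells plus 3 SD, cut at about 10% in these data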;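 further: cells stimulated by isoproterenol with no NPY added so direct agonism is tested; agonism lowers probe fluorescence through less cAMP and CNG channel opening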
A number is an active result. Hits are enriched below; roughly 2.6% of the tested compounds scored in any of these assays.

`COc1ccc(NC(=O)c2csc(Cc3ccc(Cl)cc3)n2)cc1` gave NPY-Y1 antag inactive, MT stabilizer inactive, NPY-Y2 PAM-ag inactive, NPY1 pot ag inactive and bCat nuc transl inactive.
`Cc1cccc(CSC(Nc2ccc(F)cc2)=C(C#N)C#N)c1` gave NPY-Y1 antag inactive, MT stabilizer inactive, NPY-Y2 antag inactive, NPY-Y2 PAM-ag 40.1, NPY1 pot ag inactive, bCat nuc transl inactive, NPY-Y2 pot conf inactive, NPY-Y1 potentiator inactive, NPY-Y1 agonist 2 inactive, CNGC inh inactive and Y2 agonist ctr inactive.
For Cc1onc(-c2ccccc2Cl)c1C(=O)Nc1ccc(-c2nnc3n2CCCCC3)cc1 the results were NPY-Y1 antag inactive, MT stabilizer inactive, NPY-Y2 antag inactive, NPY-Y2 PAM-ag inactive, NPY1 pot ag inactive and bCat nuc transl inactive.
For Cc1ccc(-c2nc(C3CCN(S(=O)(=O)c4ccc(C(F)(F)F)cc4)CC3)no2)cc1 the results were NPY-Y1 antag inactive, MT stabilizer inactive, NPY-Y2 antag inactive, NPY-Y2 PAM-ag inactive, NPY1 pot ag inactive and bCat nuc transl inactive.
For COC(=O)c1ccc(C(C(=O)NC2CCCCC2)N(Cc2ccccc2)C(=O)Cc2cccs2)cc1 (centres undefined) the results were NPY-Y1 antag inactive, MT stabilizer inactive, NPY-Y2 antag inactive, NPY-Y2 PAM-ag inactive and NPY1 pot ag inactive.
`Cn1cnnc1SCc1ccccc1[N+](=O)[O-]` gave NPY-Y2 PAM-ag inactive, NPY1 pot ag inactive and bCat nuc transl inactive.
`Cc1sc2cc3c(c(C(=O)c4ccccc4)[n+]2c1C)-c1cccc2cccc-3c12` gave NPY-Y1 antag inactive, MT stabilizer inactive, NPY-Y2 antag inactive, NPY-Y2 PAM-ag 30.6, NPY1 pot ag inactive, bCat nuc transl inactive, NPY-Y2 pot conf inactive, NPY-Y1 potentiator inactive, NPY-Y1 agonist 2 inactive, CNGC inh inactive and Y2 agonist ctr 16.5.
O=C(CSCc1ccccc1)Nc1ccc2c(c1)OCO2 was read as NPY-Y1 antag inactive, MT stabilizer inactive, NPY-Y2 antag inactive, NPY-Y2 PAM-ag inactive, NPY1 pot ag inactive and bCat nuc transl inactive.
For Cc1cc(N2CCOCC2)nc(NCc2ccccc2)n1 the results were NPY-Y1 antag inactive, MT stabilizer inactive, NPY-Y2 antag inactive, NPY-Y2 PAM-ag inactive, NPY1 pot ag inactive and bCat nuc transl inactive.
Screening Cc1cc(C)nc(N2CCCC(C(=O)NCc3ccc4c(c3)OCO4)C2)n1 (centres undefined) returned NPY-Y1 antag inactive, MT stabilizer inactive, NPY-Y2 PAM-ag 72.4, NPY1 pot ag inactive, bCat nuc transl inactive, NPY-Y2 pot conf inactive, NPY-Y1 potentiator inactive, NPY-Y1 agonist 2 inactive, CNGC inh inactive and Y2 agonist ctr inactive.
`O=C(c1ccccc1)c1c2c(cc3sc4ccccc4[n+]13)-c1cccc3cccc-2c13` gave NPY-Y1 antag inactive, MT stabilizer inactive, NPY-Y2 antag inactive, NPY-Y2 PAM-ag 40.5, NPY1 pot ag inactive, bCat nuc transl inactive, NPY-Y2 pot conf 50.6, NPY-Y1 potentiator 59.8, NPY-Y1 agonist 2 53.6, CNGC inh 55.6 and Y2 agonist ctr 60.2.

Screens deposited in PubChem BioAssay by several laboratories.
